Inhibition and residual activity data for three molecules are collected here from ChEMBL document CHEMBL5696442, “Discovery of type II inhibitors of TGFβ-activated kinase 1 (TAK1) and mitogen-activated protein kinase kinase kinase kinase 2 (MAP4K2)” (J Med Chem, 2015).

Usually inhibition stands for the drop in the measured response relative to a control, in per cent. A higher inhibition goes with strong suppression. What is called residual activity is the share of the control activity or signal that is left under treatment. High values mean a small loss of activity, low ones a large loss of activity.

Structures are written as SMILES.

Assay [1] addresses Activated CDC42 kinase 1 (Homo sapiens) (UniProt Q07912). Briefly: Inhibition of TNK2 (unknown origin) at 1 uM by Ambit Kinomescan binding assay relative to control.
Assay [2] has as its system Epidermal growth factor receptor (Homo sapiens), P00533 [L861Q]. In words: Inhibition of EGFR L861Q mutant (unknown origin) at 1 uM by Ambit Kinomescan binding assay relative to control.
Assay [3] has as its target Glycogen synthase kinase-3 beta (Homo sapiens) (UniProt P49841). In words: Inhibition of GSK3B Lys2 labeling site in human A-375 cells at 0.5 uM by KiNativ Profiling analysis relative to control. It counts as cell-based.
For assay [4], the target named is Myosin light chain kinase (Homo sapiens) (UniProt Q32MK0). Briefly: Inhibition of MLCK (unknown origin) at 1 uM by Ambit Kinomescan binding assay relative to control; values are per cent of control.
Assay [5] in a line: Inhibition of KHS1 Lys1 labeling site in human A-375 cells at 0.5 uM by KiNativ Profiling analysis relative to control. Particulars: condition cancer.
The target in assay [6] is T1, Inhibitor of nuclear factor kappa-B kinase subunit beta (Homo sapiens) (UniProt O14920).
T1 sequence (whole entry): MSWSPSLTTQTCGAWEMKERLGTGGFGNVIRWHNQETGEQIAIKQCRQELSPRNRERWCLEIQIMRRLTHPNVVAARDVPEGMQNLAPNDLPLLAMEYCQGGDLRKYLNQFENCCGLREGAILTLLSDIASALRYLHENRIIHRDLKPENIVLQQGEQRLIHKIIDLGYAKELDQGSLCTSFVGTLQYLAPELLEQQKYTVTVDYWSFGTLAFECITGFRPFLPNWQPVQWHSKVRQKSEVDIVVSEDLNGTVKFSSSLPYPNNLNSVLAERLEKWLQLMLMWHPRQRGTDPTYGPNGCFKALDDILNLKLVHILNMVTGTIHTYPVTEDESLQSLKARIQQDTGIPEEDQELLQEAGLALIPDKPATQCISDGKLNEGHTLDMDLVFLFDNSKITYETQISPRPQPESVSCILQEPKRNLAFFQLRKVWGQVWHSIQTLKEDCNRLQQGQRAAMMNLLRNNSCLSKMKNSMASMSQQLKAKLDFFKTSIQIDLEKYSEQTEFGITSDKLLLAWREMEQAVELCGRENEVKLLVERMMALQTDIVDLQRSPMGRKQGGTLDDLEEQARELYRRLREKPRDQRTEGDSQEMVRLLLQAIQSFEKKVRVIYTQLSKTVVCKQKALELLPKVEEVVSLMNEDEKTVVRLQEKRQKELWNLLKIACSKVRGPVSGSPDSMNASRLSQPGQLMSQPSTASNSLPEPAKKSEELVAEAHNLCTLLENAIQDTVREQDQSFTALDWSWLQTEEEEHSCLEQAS
In words: Inhibition of IKKb Lys2 labeling site in human A-375 cells at 5 uM by KiNativ Profiling analysis relative to control. It counts as cell-based.

Assay [7] has as its target Tyrosine-protein kinase receptor UFO (Homo sapiens) (UniProt P30530). Briefly: Inhibition of AXL ACT labeling site in human A-375 cells at 0.5 uM by KiNativ Profiling analysis relative to control. Type of assay: cell-based. In short, it runs like this:
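Live A375 melanoma cells were treated with compound at 5 or 0.5 μM, then lysed. Lysates were labeled with a lysine-reactive ATP or ADP-biotin probe. Read-out was the compound's protection of kinase labeling sites from probe labeling (KiNativ).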

Assay [8] has as its target Protein-tyrosine kinase 2-beta (Homo sapiens) (UniProt Q14289). Briefly: Inhibition of PYK2 (unknown origin) at 10 uM by Ambit Kinomescan binding assay relative to control; values are per cent of control.
The target in assay [9] is Serine/threonine-protein kinase Chk2 (Homo sapiens) (UniProt O96017). In words: Inhibition of CHK2 K2 labeling site in human Huh-7 cells at 1 uM by KiNativ Profiling analysis relative to control. It counts as cell-based.
Assay [10] has as its target Peripheral plasma membrane protein CASK (Homo sapiens) (UniProt O14936). Briefly: Inhibition of CASK Lys1 labeling site in human A-375 cells at 0.05 uM by KiNativ Profiling analysis relative to control.
In assay [11] the test system is Receptor-type tyrosine-protein kinase FLT3 (Homo sapiens), P36888 [D835H]. Briefly: Inhibition of FLT3 D835H mutant (unknown origin) at 10 uM by Ambit Kinomescan binding assay relative to control.
Assay [12] addresses Cyclin-dependent kinase 1 (Homo sapiens) (UniProt P06493). Briefly: Inhibition of CDC2 Lys2 labeling site in human Huh-7 cells at 1 uM by KiNativ Profiling analysis relative to control. It counts as cell-based.

Epidermal growth factor receptor (Homo sapiens), P00533 [L861Q], sequence (P00533 whole entry L861Q): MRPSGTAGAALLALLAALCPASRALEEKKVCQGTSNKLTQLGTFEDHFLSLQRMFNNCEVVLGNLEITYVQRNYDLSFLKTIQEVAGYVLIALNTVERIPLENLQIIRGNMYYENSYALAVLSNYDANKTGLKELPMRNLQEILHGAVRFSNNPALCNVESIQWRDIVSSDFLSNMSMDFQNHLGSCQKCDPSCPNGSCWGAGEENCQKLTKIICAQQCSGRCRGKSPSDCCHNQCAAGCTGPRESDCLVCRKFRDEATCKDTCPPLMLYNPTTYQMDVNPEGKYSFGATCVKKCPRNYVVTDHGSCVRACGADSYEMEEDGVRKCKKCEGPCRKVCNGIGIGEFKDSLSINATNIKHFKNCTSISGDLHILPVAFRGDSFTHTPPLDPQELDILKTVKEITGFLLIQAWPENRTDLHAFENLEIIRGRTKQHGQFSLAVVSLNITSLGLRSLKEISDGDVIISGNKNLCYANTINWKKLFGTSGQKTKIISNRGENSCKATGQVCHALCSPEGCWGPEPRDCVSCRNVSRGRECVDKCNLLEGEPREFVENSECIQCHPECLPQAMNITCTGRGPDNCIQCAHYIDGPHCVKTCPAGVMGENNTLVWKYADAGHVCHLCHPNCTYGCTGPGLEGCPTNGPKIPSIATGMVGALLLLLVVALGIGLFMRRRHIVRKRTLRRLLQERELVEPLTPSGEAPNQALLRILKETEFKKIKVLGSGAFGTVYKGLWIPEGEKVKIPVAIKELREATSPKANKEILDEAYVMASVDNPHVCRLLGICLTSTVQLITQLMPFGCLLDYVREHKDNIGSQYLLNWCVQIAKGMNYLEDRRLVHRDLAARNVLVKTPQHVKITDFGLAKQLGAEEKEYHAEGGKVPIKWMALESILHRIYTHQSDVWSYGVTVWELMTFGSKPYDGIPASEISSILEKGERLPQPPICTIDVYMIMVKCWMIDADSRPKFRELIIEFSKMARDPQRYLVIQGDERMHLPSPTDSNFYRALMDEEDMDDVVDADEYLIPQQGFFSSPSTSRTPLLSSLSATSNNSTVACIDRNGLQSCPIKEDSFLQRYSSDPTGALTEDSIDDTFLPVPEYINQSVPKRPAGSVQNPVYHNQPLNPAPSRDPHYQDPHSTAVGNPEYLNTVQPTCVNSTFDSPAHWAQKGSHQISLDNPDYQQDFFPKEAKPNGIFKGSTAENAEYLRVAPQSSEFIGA
Protein-tyrosine kinase 2-beta (Homo sapiens), sequence (Q14289 whole entry, looked up): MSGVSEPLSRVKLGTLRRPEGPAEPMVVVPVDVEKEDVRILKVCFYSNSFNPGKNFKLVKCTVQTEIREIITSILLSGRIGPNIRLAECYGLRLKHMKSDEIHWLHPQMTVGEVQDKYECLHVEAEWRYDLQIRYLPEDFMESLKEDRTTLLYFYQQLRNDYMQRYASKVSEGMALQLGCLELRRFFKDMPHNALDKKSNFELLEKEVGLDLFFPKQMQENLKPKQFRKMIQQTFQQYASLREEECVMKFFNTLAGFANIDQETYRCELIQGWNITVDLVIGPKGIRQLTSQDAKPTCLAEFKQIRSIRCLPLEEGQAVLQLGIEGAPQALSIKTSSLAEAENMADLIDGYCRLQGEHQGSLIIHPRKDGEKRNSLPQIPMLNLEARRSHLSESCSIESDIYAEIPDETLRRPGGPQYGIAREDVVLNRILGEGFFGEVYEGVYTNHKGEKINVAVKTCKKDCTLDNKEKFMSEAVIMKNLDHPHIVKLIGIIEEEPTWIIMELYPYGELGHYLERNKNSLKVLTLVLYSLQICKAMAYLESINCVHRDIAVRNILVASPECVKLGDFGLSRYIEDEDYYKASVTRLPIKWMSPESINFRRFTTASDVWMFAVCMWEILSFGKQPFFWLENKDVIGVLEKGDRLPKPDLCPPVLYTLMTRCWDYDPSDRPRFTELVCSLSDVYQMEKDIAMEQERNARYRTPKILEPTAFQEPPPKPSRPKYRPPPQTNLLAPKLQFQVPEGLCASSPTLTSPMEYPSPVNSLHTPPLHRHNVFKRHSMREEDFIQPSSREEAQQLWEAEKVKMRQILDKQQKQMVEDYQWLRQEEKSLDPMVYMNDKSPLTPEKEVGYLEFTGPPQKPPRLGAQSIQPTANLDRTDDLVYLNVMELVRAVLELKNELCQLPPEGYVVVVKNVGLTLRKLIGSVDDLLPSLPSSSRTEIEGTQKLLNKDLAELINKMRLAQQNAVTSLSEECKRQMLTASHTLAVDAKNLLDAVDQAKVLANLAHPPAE
Tyrosine-protein kinase receptor UFO (Homo sapiens), sequence (P30530 whole entry): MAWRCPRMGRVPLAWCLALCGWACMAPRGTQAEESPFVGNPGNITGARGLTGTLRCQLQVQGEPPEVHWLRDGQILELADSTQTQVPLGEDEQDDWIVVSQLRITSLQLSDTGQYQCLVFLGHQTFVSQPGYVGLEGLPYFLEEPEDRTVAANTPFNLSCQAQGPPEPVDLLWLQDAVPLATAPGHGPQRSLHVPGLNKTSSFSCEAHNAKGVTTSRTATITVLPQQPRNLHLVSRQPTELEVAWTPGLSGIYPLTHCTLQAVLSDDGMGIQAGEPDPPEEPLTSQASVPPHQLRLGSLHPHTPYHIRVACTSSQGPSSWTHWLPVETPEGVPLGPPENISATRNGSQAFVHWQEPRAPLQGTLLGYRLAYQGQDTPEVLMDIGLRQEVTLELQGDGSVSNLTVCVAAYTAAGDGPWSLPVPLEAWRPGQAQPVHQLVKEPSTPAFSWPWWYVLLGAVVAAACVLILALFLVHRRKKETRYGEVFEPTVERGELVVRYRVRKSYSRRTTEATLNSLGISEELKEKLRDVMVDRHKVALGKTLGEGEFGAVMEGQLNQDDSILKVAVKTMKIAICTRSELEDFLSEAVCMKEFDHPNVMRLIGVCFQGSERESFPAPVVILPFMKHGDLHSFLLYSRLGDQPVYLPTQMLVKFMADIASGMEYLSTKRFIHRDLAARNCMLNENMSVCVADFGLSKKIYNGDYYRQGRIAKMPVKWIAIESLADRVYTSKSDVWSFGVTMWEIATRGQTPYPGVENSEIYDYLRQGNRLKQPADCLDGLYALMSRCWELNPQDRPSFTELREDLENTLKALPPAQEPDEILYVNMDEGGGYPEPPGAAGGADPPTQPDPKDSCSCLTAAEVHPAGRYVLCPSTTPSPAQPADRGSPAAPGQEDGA
Glycogen synthase kinase-3 beta (Homo sapiens), sequence (P49841 whole entry, looked up): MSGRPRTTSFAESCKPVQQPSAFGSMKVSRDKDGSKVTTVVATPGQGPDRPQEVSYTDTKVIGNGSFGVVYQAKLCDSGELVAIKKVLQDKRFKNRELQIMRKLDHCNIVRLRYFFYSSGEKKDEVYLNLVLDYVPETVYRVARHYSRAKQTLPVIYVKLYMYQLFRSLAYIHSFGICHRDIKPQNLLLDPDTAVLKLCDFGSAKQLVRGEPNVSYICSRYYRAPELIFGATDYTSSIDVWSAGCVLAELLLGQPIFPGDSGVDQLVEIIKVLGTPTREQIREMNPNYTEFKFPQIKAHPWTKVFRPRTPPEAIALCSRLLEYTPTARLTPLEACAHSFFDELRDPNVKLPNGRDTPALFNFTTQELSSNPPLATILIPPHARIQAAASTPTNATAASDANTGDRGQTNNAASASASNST
Myosin light chain kinase (Homo sapiens), sequence (Q32MK0 whole entry): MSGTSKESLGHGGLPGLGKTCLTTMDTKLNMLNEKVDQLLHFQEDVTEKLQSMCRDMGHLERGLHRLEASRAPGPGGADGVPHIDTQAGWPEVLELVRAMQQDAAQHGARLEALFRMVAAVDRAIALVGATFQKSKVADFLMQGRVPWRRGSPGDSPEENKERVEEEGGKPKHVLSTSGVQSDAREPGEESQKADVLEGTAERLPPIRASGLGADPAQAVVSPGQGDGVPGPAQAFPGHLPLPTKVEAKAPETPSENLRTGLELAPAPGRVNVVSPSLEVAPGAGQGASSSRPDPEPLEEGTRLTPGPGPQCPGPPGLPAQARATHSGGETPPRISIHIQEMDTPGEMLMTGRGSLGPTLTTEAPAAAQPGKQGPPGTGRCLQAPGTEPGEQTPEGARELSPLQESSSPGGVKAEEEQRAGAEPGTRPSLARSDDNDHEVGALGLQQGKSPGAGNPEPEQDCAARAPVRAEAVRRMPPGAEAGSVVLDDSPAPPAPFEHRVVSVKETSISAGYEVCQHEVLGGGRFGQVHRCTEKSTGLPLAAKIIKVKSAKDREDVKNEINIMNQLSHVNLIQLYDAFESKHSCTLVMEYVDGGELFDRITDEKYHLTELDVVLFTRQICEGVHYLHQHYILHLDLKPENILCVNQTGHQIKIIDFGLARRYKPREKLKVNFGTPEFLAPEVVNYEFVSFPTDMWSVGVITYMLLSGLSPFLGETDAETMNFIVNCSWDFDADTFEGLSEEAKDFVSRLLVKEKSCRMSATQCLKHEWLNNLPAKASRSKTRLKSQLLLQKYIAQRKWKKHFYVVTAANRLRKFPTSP
Cyclin-dependent kinase 1 (Homo sapiens), sequence (P06493 whole entry, looked up): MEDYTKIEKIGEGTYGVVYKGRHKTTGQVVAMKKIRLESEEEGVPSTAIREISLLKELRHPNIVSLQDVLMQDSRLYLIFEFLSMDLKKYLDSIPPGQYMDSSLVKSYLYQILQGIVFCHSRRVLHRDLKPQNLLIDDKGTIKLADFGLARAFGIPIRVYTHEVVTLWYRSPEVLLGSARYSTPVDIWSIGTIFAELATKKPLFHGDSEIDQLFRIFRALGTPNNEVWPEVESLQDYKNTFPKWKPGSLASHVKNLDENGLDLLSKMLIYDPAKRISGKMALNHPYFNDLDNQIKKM

In the case of `CCN1CCN(Cc2ccc(NC(=O)c3ccc(C)c(/C=C/c4cnc5[nH]ccc5c4OC)c3)cc2C(F)(F)F)CC1`, the inhibition is 5.4% in assay [1], 0.25% in assay [2], 34.9% in assay [3] and 50.5% in assay [6]. For the same molecule, the residual activity in assay [4] worked out at 100%. The inhibition at 0.5 µM in assay [5] was determined as 53.7%.

`CCN1CCN(Cc2ccc(NC(=O)c3ccc(C)c(Oc4ccnc5[nH]ccc45)c3)cc2C(F)(F)F)CC1`: the inhibition in [7] worked out at 2.3%; in [9] it was 17.5%; in assay [10], 10.9%; in assay [11] it was 1.2%. Further, the residual activity in [8] came to 2.1%.

In the case of `CNc1cc(Oc2cc(C(=O)Nc3cc(N4CCN(C)CC4)cc(C(F)(F)F)c3)ccc2C)ncn1`, the inhibition in assay [12] was 5%.
